Inhibition data for 106 molecules are collected here from PubChem BioAssay AID1235 (PCMD, 2008).

As a reminder, the inhibition is the change of the read-out against control, counted positive when it falls.

Among all 62,000 compounds or so, about 50 (0.08%) were called active. This is one part of a sample in which actives are shown more often than they occur.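 Rule for the calls: active = inhibition above 30% in each of the two pooled mixtures holding the compound, so the lower value exceeds 30%; inactive = the rest.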

A short description of this experiment: blockers of serum C3 deposition on LPS – biochemical, ELISA, human serum, orthogonally pooled compounds, primary screen (AID 1235).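 Note: 0% = serum in Mg-EGTA without compound and 100% = EDTA serum blank.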 As to conditions: Human serum alternative complement pathway, LPS-coated ELISA, tested in compound mixtures, at 5 µM, hits give high values. A digest of the protocol: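 Medium: diluted human serum in Mg2+-EGTA GVB++. Assay system: human serum complement alternative pathway, C3 deposition onto LPS. Also added: Plate-bound LPS. Technique: Anti-C3 ELISA, OD 450 nm. Measure: percent inhibition. Incubation: 1 h at 37 °C. Dosing: 5 µM each compound, pools of ten, 50 µM per pool.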
On the technique in general: ELISA stands for enzyme-linked immunosorbent assay.
For the molecule `COc1ccccc1CNC(=O)C1CCN(S(C)(=O)=O)CC1`, the inhibition was 35.9% (active). On to `CCNS(=O)(=O)c1ccc(NC(=O)Nc2cccc(C(F)(F)F)c2)cc1`, for which the inhibition was 12.9% (inactive). The same measure for `CC1(C)SC2c3ccccc3C(=O)N2[C@@H]1C(=O)NCc1ccco1` (stereo partly specified): -5.49% (inactive); for `CCC1SC2=NCCN2C1(O)c1ccc(Cl)cc1` (stereo unspecified): -4.64% (inactive). As for `COc1cc(Cl)c(C)cc1NC(=O)CSc1nnc(-c2ccco2)n1CC(C)C`, the inhibition was 10.7% (inactive). With `CCCOc1ccccc1-c1nc(SCCC(=O)O)n[nH]1`, the inhibition is 24% (inactive). For the molecule `Cc1ccc(N2C(=O)CC(NCc3ccc4c(c3)OCO4)C2=O)cc1Cl` (stereo unspecified), the inhibition is 24.4% (inactive). Next, `O=P(O)(CN1CCCCC1)CN1CCCCC1`: 8.65% (inactive). For the molecule `COC(=O)N1CN(C(=O)OC)CN(C(=O)OC)C1`, the inhibition is 4.11% (inactive). `CCCCCN(C(=O)NC(=O)Nc1ccccc1C)S(C)(=O)=O`: the inhibition is 18.8% (inactive).

For the molecule `Cc1cccc(N=C2NC(=O)CS2)c1C`, the inhibition was 4.01% (inactive). The same measure for `CCOc1cc2c(cc1OCC)C(C(=O)O)C(c1ccc(OC)c(O)c1)N(C)C2=O` (stereo unspecified): 16.6% (inactive); for `COc1ccc(OC)c(NC(=O)CC(Cc2ccccc2OC)C(=O)O)c1` (stereo unspecified): 6.63% (inactive); for `C=CCN1C(=O)C(O)(CC(=O)c2ccc(Cl)cc2)c2ccccc21` (stereo unspecified): 8.76% (inactive). The same measure for `COC(=O)[C@H](C)NC(=O)Nc1ccc(OC(F)(F)F)cc1`: 4.04% (inactive); for `O=C(Cn1nc(C(F)(F)F)c2c1CCC2)NCc1ccc(F)cc1`: -10.2% (inactive). The same measure for `COCCNC(=O)Cn1cc2c(n1)CCCCC2`: 3.37% (inactive); for `CCc1nnc(NC(=O)CSc2nnc(-c3ccncc3)n2Cc2ccccc2)s1`: 6.79% (inactive); for `Cc1c(C(=O)N2CCCc3ccccc32)sc2nc(-c3ccccc3)cn12`: 16% (inactive). As to `Cc1ccc(C2CC(c3cccc(Br)c3)n3nc(N)nc3N2)cc1` (stereo unspecified), the inhibition is 11.6% (inactive). Next, `COc1ccccc1CNCc1cccs1`: -3.09% (inactive). The same measure for `CC(C)(O)C#Cc1ccc(C(=O)N2CCC(C(N)=O)(N3CCCCC3)CC2)cc1`: 0.925% (inactive). The same measure for `CSc1nnc2c(n1)OC(c1cn(C)c3ccccc13)N(C(C)=O)c1ccccc1-2` (stereo unspecified): 12.4% (inactive); for `CCn1ncc(C2=NOC(C(=O)Nc3ccccc3C(=O)OC)C2)c1C` (stereo unspecified): 12.4% (inactive).

Turning to `COC(=O)c1cc(Cl)c(NC(=O)c2ccco2)cc1OC`, the inhibition was 13% (inactive). The same measure for `O=C(N1CCOCC1)N(Cc1ccccc1)c1ccccn1`: -5.66% (inactive). The same measure for `O=C(CC(NCCN1CCOCC1)C(=O)O)Nc1cccc(Cl)c1` (stereo unspecified): -2.21% (inactive); for `Cc1cc(C)nc(NC(=O)C(C)N2C(=O)c3ccccc3C2=O)n1` (stereo unspecified): 4.23% (inactive); for `CCOC(=O)c1oc2ccccc2c1NC(=O)c1cccs1`: 0.31% (inactive). Next, `OC(COc1ccccc1)Cn1cc(Br)cn1` (stereo unspecified): 3.79% (inactive); `CCOC(=O)C1(C(F)(F)F)N=C(N(C)C)OC(N(C)C)=N1`: 23.1% (inactive); `Cc1nn(Cc2ccc(Cl)c(Cl)c2)c(C)c1NC(=O)c1cc(C2CC2)on1`: 14.3% (inactive).

Take `Fc1ccccc1OCCSc1nc2ccccc2o1`: the inhibition was -8.88% (inactive). Next, `CC1(C)C(=O)C2(CCCCC2)C(=O)OC1c1cccs1` (stereo unspecified): 15.8% (inactive); `CC(=O)C1C(c2cccc(Oc3ccccc3)c2)NC(=O)NC1(O)C(F)(F)F` (stereo unspecified): 6.73% (inactive); `Cc1ccc(-c2nnn(CC(=O)N(CCO)C(C(=O)NC(C)(C)C)c3ccncc3)n2)cc1` (stereo unspecified): 9.36% (inactive). The same measure for `O=C(c1cccc2ccccc12)N1CCN(c2ccccc2F)CC1`: 18.4% (inactive); for `CCOc1ccc(NC(=O)CC2NCCNC2=O)cc1` (stereo unspecified): 2.46% (inactive). For `CCOC(=O)c1ccc(N2C(=O)CC(N3CCC(C(=O)OCC)CC3)C2=O)cc1` (stereo unspecified), the inhibition was -0.58% (inactive). Next, `COc1ccc(OC)c(S(=O)(=O)Nc2ccccc2F)c1`: 6.16% (inactive); `Cc1ccc(-c2nc(CS(=O)CC(=O)N3CCN(c4ncccn4)CC3)c(C)o2)cc1` (stereo unspecified): 22.7% (inactive); `CC(C)CCNC(=O)CN(C(=O)Cn1nnc(-c2ccc(F)cc2)n1)C1CCCC1`: 0.465% (inactive). Next, `COc1ccccc1CNC(=O)C1CCN(c2nc3ccccc3o2)CC1`: -3.35% (inactive); `CC12CCC(C(=O)N3CCN(c4ncccn4)CC3)(c3nc4ccccc4nc31)C2(C)C` (stereo unspecified): 20.7% (inactive); `COc1ccc(CCNC(=O)CCn2c(=O)oc3ccccc32)cc1OC`: 6.83% (inactive). The same measure for `CCS(=O)(=O)N1CCCC(C(=O)NCc2ccc(C)cc2)C1` (stereo unspecified): 13.3% (inactive). For the molecule `O=C(O)c1cccc2c1C(=O)N(C1CCCCC1)C2`, the inhibition was 16.2% (inactive).

On to `O=C(CSc1nnc(-c2cccs2)n1-c1ccccc1)N1CCN(C(=O)c2ccco2)CC1`, for which the inhibition was 13.8% (inactive). Next, `O=C(NCCc1ccccn1)c1ccc(COc2ccccc2)o1`: 13.5% (inactive); `CC(C)(C)NC(=O)C(c1ccncc1)N(C(=O)CNC(=O)c1ccco1)c1ccc2c(c1)OCO2` (stereo unspecified): 4.9% (inactive); `Cc1ccc(OS(=O)Nc2cccc3nccnc23)cc1` (stereo unspecified): 10% (inactive).

Turning to `CCn1cc(C(=O)NCc2ccc(OC)cc2OC)c(=O)c2ccc(C)nc21`, the inhibition is -3.58% (inactive).

As for `COC(=O)c1ccc(N(CC(=O)NC2CCCC2)C(=O)CNC(=O)c2ccco2)cc1`, the inhibition is 13.6% (inactive). Next, `O=C(Nc1ccc(S(=O)(=O)N2CCCCC2)cc1)c1cnccn1`: 13.5% (inactive); `O=C(CSc1nc2ccccc2[nH]1)c1cccs1`: 12.6% (inactive); `COc1ccc(S(=O)(=O)N(CCCN2CCCC2=O)Cc2cc3c(C)ccc(C)c3[nH]c2=O)cc1`: 5.72% (inactive). Next, `Cc1ccc(-c2csc3nnc(SCC(=O)NCc4ccco4)n23)cc1`: 2.88% (inactive); `CS(=O)(=O)N(CC(=O)NCc1ccco1)c1ccc2c(c1)OCO2`: -0.135% (inactive); `Cc1csc(NC(=O)C2CCCN2C(=O)OCC(C)C)n1` (stereo unspecified): -7.74% (inactive). The same measure for `C=C(C)Cn1c(N2CCN(CC)CC2)nc2c1c(=O)[nH]c(=O)n2C`: -2.46% (inactive). For `C/C(=N\O)C1(C)N(O)C(C)(C)C(c2ccc(Br)cc2)=[N+]1[O-]` (stereo unspecified), the inhibition is 0.945% (inactive). Next, `CCCS(=O)(=O)N1CCCC(C(=O)N2CCN(c3ccccc3)CC2)C1` (stereo unspecified): 4.18% (inactive); `Cc1nc(Nc2ccc3c(c2)OCCO3)c2nnn(Cc3ccccc3Cl)c2n1`: 1.64% (inactive); `Cc1onc(-c2ccccc2Cl)c1C(=O)NCCn1ccc2ccccc21`: 7.02% (inactive).

For the molecule `CCOC(=O)C(CCOc1cccc(CC)c1)C(=O)OCC`, the inhibition is 9.83% (inactive). Next, `COc1ccc(-n2nnc3c(=O)n(CC(=O)N4CCC(Cc5ccccc5)CC4)cnc32)cc1`: 21.3% (inactive). For `CCCCCCn1c(CN2CCCC(C)C2)nc2c1c(=O)n(C)c(=O)n2C` (stereo unspecified), the inhibition is 8.35% (inactive). Next, `Cc1nc2ncnn2c(C)c1CCC(=O)N1CCN(C(=O)c2ccco2)CC1`: 1.46% (inactive); `Cc1ccsc1C(C(=O)NC1CCCCC1)N(C(=O)Cc1cccs1)C1CC1` (stereo unspecified): -3.39% (inactive).

Turning to `COCCCNC(=O)CSc1nc2ccc(N3CCOCC3)cc2c(=O)n1CCc1ccccc1`, the inhibition was 22.2% (inactive).

Consider `CCOC(=O)C1CCN(C(=O)CSc2cc(=O)n(C)c3ccccc23)CC1`, for which the inhibition was 7.27% (inactive). Next, `CCOCCCNC(=O)Cc1cc(=O)[nH]c(=O)[nH]1`: 26.3% (inactive). Next, `Cc1ccc(Oc2ccc(N)cc2)cc1`: -0.695% (inactive). The same measure for `CCCSc1nc2c(c(=O)n(C)c(=O)n2C)n1Cc1ccc(C)cc1`: -3.43% (inactive).

For `FC(F)(F)c1nnc2sc(-c3ccco3)nn12`, the inhibition was 7.12% (inactive). The same measure for `CCCNC(=O)Nc1ccccc1C(=O)Nc1ccc(OC)cc1`: 6.47% (inactive). The same measure for `Cc1cccc(N2CCN(C(=O)c3cc4c(=O)[nH]c5ccccc5c4n3C)CC2)c1C`: 8.97% (inactive); for `O=C(CCOc1ccccc1)NCc1ccccc1`: 12.9% (inactive). Consider `CCOC(=O)c1sc(=S)n(-c2cccc(OC)c2)c1N`, for which the inhibition is 5.37% (inactive). In the case of `CCCCn1c(SCc2ncc(-c3ccccc3)o2)nc2cc(S(N)(=O)=O)ccc21`, the inhibition was 20.9% (inactive). The same measure for `Cc1cccc(N(CC(O)CN(C)C)S(=O)(=O)c2ccccc2)c1` (stereo unspecified): -22.7% (inactive). As to `C[N+](C)(C)CCNC(=O)c1c(O)c2c([nH]c1=O)CCCC2`, the inhibition was 4.27% (inactive). The same measure for `O=C1CC2(CCCCC2)Oc2ccc(OCC(=O)N3CCOCC3)cc21`: 9.94% (inactive); for `c1ccc(-n2ncc3c2ncn2c(C4CCCCC4)nnc32)cc1`: 14.3% (inactive); for `O=S(=O)(c1ccc(Sc2nnc3ccccn23)nc1)N1CCOCC1`: -7.45% (inactive).

For `CCOC(=O)C1CCN(C(=O)C2CCN(S(=O)(=O)c3c(C)noc3C)CC2)CC1`, the inhibition was -18.4% (inactive).

Take `COc1ccccc1N1CCN(c2nc3ccccc3n3nnnc23)CC1`: the inhibition is -4.06% (inactive). On to `CCOC(=O)c1[nH]c2ccc(C)cc2c1N=C(C)N(C)C`, for which the inhibition is 10.8% (inactive). Next, `COc1ccc(CCNC(=O)c2ccco2)cc1`: 3.87% (inactive); `O=C(O)C1CC(=O)N(Cc2cccnc2)C1` (stereo unspecified): 15.1% (inactive). For the molecule `Cc1cc(N(C)C)cc(C)[n+]1[O-]`, the inhibition is 13.5% (inactive). The same measure for `COC(=O)Nc1ccc(S(=O)(=O)N(C)CC(F)(F)C(F)F)cc1`: 13.5% (inactive); for `COc1ccc(N(Cc2cc3cc(OC)ccc3[nH]c2=O)S(C)(=O)=O)cc1`: -2.02% (inactive). Next, `O=C(CSc1nc2cc3c(cc2c(=O)n1CCC1=CCCCC1)OCO3)NCc1ccco1`: 15.2% (inactive). With `COc1cccc(NC(=O)c2ccccc2SC)c1`, the inhibition was 12.3% (inactive). Next, `COc1ccc(C2C(C(=O)N3CCN(c4ccc(OC)cc4)CC3)c3ccccc3C(=O)N2C)cc1` (stereo unspecified): 8.23% (inactive).

Regarding `CNC(=O)CSc1nnc(CCc2ccccc2)n1-c1ccccc1`, the inhibition was 5.29% (inactive). The same measure for `CCCCCn1c(SCCC(C)C)nc2c1c(=O)[nH]c(=O)n2C`: 4.81% (inactive).

For `Cc1cc(C(=O)O)c(S(C)(=O)=O)s1`, the inhibition is 21.7% (inactive).

As for `CN(C)CC(O)COc1ccc(C(C)(C)c2ccc(OCC(O)CN(C)C)cc2)cc1` (stereo unspecified), the inhibition is 0.48% (inactive). As for `O=c1c2ccccc2nc(CSc2nnnn2-c2ccccc2)n1-c1ccccc1`, the inhibition is 16.5% (inactive). The same measure for `CCc1c(C)nc2ncnn2c1N1CCC(C(=O)NCc2ccc3c(c2)OCO3)CC1`: 20.2% (inactive); for `COc1ccc(OC)c(Nc2nc(-c3ccc(O)c(O)c3)cs2)c1`: 15.1% (inactive); for `O=C(NCCCN1CCN(c2ccccc2F)CC1)C1CCC(=O)N1C1CCCCC1` (stereo unspecified): 1.73% (inactive). Next, `COCCn1nnnc1C(c1ccccc1Cl)N1CCN(c2ccccc2OC)CC1` (stereo unspecified): 9.52% (inactive).

In the case of `Cc1occc1C(=O)Nc1nnc(C2CCCCC2)s1`, the inhibition is 9.21% (inactive).
